# Source: PubChem BioAssay
# p97 ATPase inh: human p97 ATPase inhibition | recombinant p97 ATPase, Kinase-Glo ATP luminescence, 3 h | inhibition, % at 8 µM | P55072 | actives 0.42% (n = 220,000); in the data active = inhibition above about 15%;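 note: 0% = DMSO vehicle and 100% = wells lacking enzyme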
# Target sequence (P55072 whole entry, looked up): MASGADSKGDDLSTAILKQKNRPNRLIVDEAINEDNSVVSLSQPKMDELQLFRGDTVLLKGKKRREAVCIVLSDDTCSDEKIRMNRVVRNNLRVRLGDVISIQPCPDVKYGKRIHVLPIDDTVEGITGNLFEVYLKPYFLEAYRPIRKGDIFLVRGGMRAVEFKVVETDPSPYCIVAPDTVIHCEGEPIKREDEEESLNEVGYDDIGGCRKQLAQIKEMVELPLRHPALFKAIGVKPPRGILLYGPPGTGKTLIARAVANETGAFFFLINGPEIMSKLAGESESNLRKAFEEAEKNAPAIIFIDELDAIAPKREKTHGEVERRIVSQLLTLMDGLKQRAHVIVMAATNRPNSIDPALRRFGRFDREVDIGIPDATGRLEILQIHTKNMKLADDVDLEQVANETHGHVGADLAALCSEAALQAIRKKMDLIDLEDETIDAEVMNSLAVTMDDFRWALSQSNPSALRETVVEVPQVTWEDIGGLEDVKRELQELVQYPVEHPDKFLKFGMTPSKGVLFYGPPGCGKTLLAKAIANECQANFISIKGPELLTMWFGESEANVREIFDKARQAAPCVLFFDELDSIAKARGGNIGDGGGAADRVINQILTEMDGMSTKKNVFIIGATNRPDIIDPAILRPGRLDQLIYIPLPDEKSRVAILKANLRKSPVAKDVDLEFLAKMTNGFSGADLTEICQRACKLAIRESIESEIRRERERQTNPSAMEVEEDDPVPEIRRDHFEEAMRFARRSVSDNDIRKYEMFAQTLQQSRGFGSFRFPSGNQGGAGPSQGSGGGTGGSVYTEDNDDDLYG
# PMI act: phosphomannose isomerase (human) activation. activation factor at 20 µM. AID 1214. purified human PMI, coupled resazurin fluorescence, 20 min; hits give high values; 1 = vehicle control, 0 substrate-free wells. actives 0.005% (n = 190,000);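 active = activation factor of 2 or more at 20 µM, relative to plate controls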
# G6PDH counter-1: L. mesenteroides G6PDH inhibition counter-screen. AID 1020. actives 0.12% (n = 200,000). inhibition, % at 5 µM. Purified L. mesenteroides G6PDH, diaphorase/resazurin coupled fluorescence, 45 min; in the data active = inhibition above about 50%
# PMI act hi M6P: increases human PMI activity with near-saturating mannose 6-phosphate | activation factor at 20 µM | actives 0.34% (n = 190,000) | coupled PMI enzyme assay, resazurin fluorescence, 20 min; hits give high values; 1 = untreated enzyme, 0 = substrate-free blank;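 active = activation factor of 2 or more at 20 µM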
#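 Material: human phosphomannose isomerase with PGI, G6PDH, diaphorase coupling enzymes; amount: PMI at 15 ng/mL final; also added: Mannose-6-phosphate 1.0 mM (near-saturating) plus 0.22 mM NADP+; incubation: enzyme reaction with compound 20 min at room temperature; signal: resorufin fluorescence (Ex 544/Em 590 nm) from resazurin via diaphorase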
# TbHK1 inh: T. brucei hexokinase 1 inhibition; inhibition, % at 10 µM; actives 0.11% (n = 220,000); recombinant TbHK1, G6PDH-coupled NADH A340;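 active = inhibition of 50% or more in the single-dose primary screen; inactive = inhibition below 50%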
# Redox H2O2 prof: compounds producing H2O2 with reducing agent – biochemical, NIH compound library profiling, artefact control for MLSCN library redox annotation, primary screen | DTT-dependent redox cycling H2O2, phenol red/HRP absorbance; 100% = 100 µM peroxide control, 0% = buffer | activation, % at 10 µM | actives 0.03% (n = 200,000) | AID 878;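 active = activation of at least 50% relative to the plate's high and low controls in the primary single-dose screen; inactive = activation below 50%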;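 note: compound incubated with DTT at 0.8 mM final as the reducing agent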
# G6PDH counter-2: Leuconostoc glucose-6-phosphate dehydrogenase inhibition, counter-screen. AID 2516. purified G6PDH, NADH absorbance, 1 h. shares compounds with TbHK1 inh. inhibition, % at 10 µM. actives 7% (n = 210);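 active = at least 50% inhibition in the glucose-6-phosphate dehydrogenase coupled counterscreen; inconclusive = no clear call, values can overlap the other calls; inactive = inhibition below 50%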
# TbHK1 rescreen: confirmation of Trypanosoma brucei hexokinase 1 inhibitors; AID 2560; shares compounds with TbHK1 inh; actives 10% (n = 210); inhibition, % at 10 µM; recombinant TbHK1, G6PDH-coupled NADH A340 absorbance;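 active = inhibition of at least 50% in both of the two screening runs; inconclusive = at least 50% in one run, below 50% in the other; inactive = inhibition below 50% in both runs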;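 note: 0% and 100% set by the maximum and minimum signal control wells on each plate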
# p97 confirm: human p97 ATPase inhibition, confirmation; AID 1517; inhibition, % at 8 µM; actives 44% (n = 760); shares compounds with p97 ATPase inh; recombinant p97 ATPase, Kinase-Glo ATP luminescence;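 active = percent inhibition of p97 ATPase above a set limit, the primary screen's mean plus 3 SD, cut at about 15% in these data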;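 note: 0% = DMSO wells and 100% = wells lacking p97 protein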
# The depositor's hits bear a star; u = inconclusive; x = no result shown. Shown are actives, neighbours in structure and some others; about 0.91% of the full set was active somewhere.
SMILES,p97 ATPase inh,PMI act,G6PDH counter-1,PMI act hi M6P,TbHK1 inh,Redox H2O2 prof,p97 confirm,others
CC(CN1CCN(C)CC1)OC(=O)c1ccc(F)cc1 (stereo not given),-3.3,1.2,2.6,1.1,7.7,-0.7,x,
O=C(NCc1nnc(SCC(=O)N2CCOCC2)o1)c1ccccc1F,1.4,1,3.7,1,-0.1,-0.9,x,
N#C/C(=C/c1cccn1-c1cccc(C(=O)O)c1)c1ccc(F)cc1,-1.7,1,2.8,1,-4.7,-1.2,x,
CCC(=O)N1CCc2cc(S(=O)(=O)CCC(=O)Nc3ccc(OC)c(OC)c3)ccc21,6.9,1.1,5.0,1,-4.5,0.0,x,
O=C(O)CCc1nc(-c2ccc(Cl)cc2)no1,19.9*,1,5.8,1,1.6,0.0,4.2,
CC1(C)CC(=O)c2sc(NS(=O)(=O)Cc3ccccc3)nc2C1,2.6,1,4.7,1,-45.2,2.1,x,
O=C(C[n+]1cnn(CC(=O)c2ccc(Cl)cc2Cl)c1)c1ccc([N+](=O)[O-])cc1,16.8*,1.2,-23.2,1.2,-4.4,0.3,3.0,
CCc1ccccc1NNC(=O)c1snnc1C,4.6,x,x,x,-4.6,x,x,
Cc1ccccc1NC(=O)C(Cl)=C(Cl)Cl,27.2*,1.1,5.6,1.1,1.1,-2.0,36.1*,
Cc1cc(=O)oc2cc(NC(=O)CC3(CC(=O)O)CCCC3)ccc12,-6.2,x,x,x,-40.3,x,x,
NC(=O)C1CCN(C(=O)CN(c2cccc(C(F)(F)F)c2)S(=O)(=O)c2ccccc2)CC1,2.6,0.9,2.1,1,51.7*,1.6,x,G6PDH counter-2=-7.1;TbHK1 rescreen=0.3
N#C/C(=C/c1ccc(-c2ccc(C(=O)O)c(Cl)c2)o1)C(=O)NCC1CCCO1 (stereo not given),27.1*,1.2,6.2,1.2,-18.2,0.0,37.1*,
C(=C\c1ccccc1)/CNn1cnnc1,5.0,1,0.4,1,0.8,-0.1,x,
CN(Cc1ccccc1)C(=O)CSc1nc2ccccc2c(=O)n1Cc1ccco1,7.2,0.7,-2.1,0.7,-2.3,-0.9,x,
COc1cccc(C2=NOC(C(=O)Nc3cc(OC)c(OC)c(OC)c3)C2)c1 (stereo not given),-2.9,1,2.4,1,64.8*,1.3,x,G6PDH counter-2=-8.2;TbHK1 rescreen=-1.8
O=C(CSc1nnc(-c2cccnc2)n1CCN1CCCCC1)Nc1cccc(Cl)c1,0.1,1.1,11.4,1.1,-5.0,-0.4,x,
CCN(CC)c1cccc(OC2=NS(=O)(=O)c3ccccc32)c1,18.9*,1,23.1,0.5,6.3,2.4,8.9,
CCOc1cccc2c1OC1(C)CC2NC(=O)N1c1cccc(F)c1 (stereo not given),3.3,1,4.4,1.1,56.9*,1.6,x,G6PDH counter-2=-4.8;TbHK1 rescreen=-1.2
O=C(/C=C/c1ccco1)Nc1cccc(C(=O)Nc2ccccc2C(=O)O)c1,45.7*,x,x,x,-33.0,x,29.6*,
CSc1ccc(CN2CCCC(CNC(=O)c3ccc(F)cc3)C2)cc1 (stereo not given),0.0,0.9,3.9,1,6.7,0.0,x,
Cc1ccc(NC(=O)CN(C)C(=O)CSc2nc3ccccc3c(=O)n2Cc2ccco2)cc1,19.4*,0.9,-4.1,0.9,-1.0,2.0,7.1,
COC(=O)c1sccc1NC(=O)C1CC1,9.1,x,x,x,-0.2,x,x,
CC1=NN(c2ccc(Cl)cc2)C(=O)C1C(c1ccccc1O)c1c(C)[nH]n(-c2ccc(Cl)cc2)c1=O (stereo not given),32.3*,1.1,-4.7,1.1,-7.8,0.3,7.7,
Cc1cccc(C(=O)NC(=S)NNC(=O)c2ccc(Cl)cc2)c1,4.9,1,-6.3,1.1,62.1*,0.1,x,G6PDH counter-2=-44.4;TbHK1 rescreen=-38.7
Cc1c(Br)c(O)c(Br)c2sc(=O)oc12,22.4*,x,x,x,3.1,x,6.6,
SMILES,p97 ATPase inh,PMI act,G6PDH counter-1,PMI act hi M6P,TbHK1 inh,Redox H2O2 prof,p97 confirm,others
Cc1ccc(N(C(=O)c2ccco2)C2C=CS(=O)(=O)C2)cc1 (stereo not given),5.7,0.9,3.6,1,-0.2,-0.1,x,
CC(=O)c1cccc(S(=O)(=O)NC2CC2)c1,6.6,1,13.7,1.1,3.0,0.1,x,
Fc1c(F)c(F)c(/C=N/NC(=S)Nc2cccnc2)c(F)c1F,4.2,0.9,11.3,0.9,-4.9,-1.0,x,
c1ccc2c(Nc3ccc4c(c3)OCCO4)c3c(nc2c1)CCCC3,5.3,1,-4.3,1,-22.5,1.3,x,
CCN1C(=O)c2ccc(-c3nc4ccccc4c(=O)o3)cc2C1=O,24.5*,1.1,5.7,1.2,-7.4,0.2,6.3,
CC1=NN(c2ccccc2)C(=O)/C1=C\c1ccc(Oc2ccc([N+](=O)[O-])cc2[N+](=O)[O-])cc1,23.1*,0.8,-13.2,0.6,-8.5,1.2,8.8,
O=C1CC(C(=O)NCc2ccccc2)C2(CCCC2)O1 (stereo not given),-1.7,1,5.2,1.1,54.7*,0.2,x,G6PDH counter-2=1.0;TbHK1 rescreen=1.7
CN(C)S(=O)(=O)c1cccc(NC(=S)Nc2cccc3cnccc23)c1,27.9*,x,x,x,-8.5,x,13.6,
O=C(NC1(O)C(=O)c2ccccc2C1=O)c1c(Cl)cccc1Cl,19.8*,x,x,x,-5.9,x,40.6*,
O=c1c(N2CCOCC2)c(N2CCOCC2)c1=O,9.2,x,x,x,-20.2,x,x,
Cc1ccc(C(=O)NC(C#N)=C(Cl)Cl)cc1,21.9*,1,7.3,1,1.8,0.0,21.1*,
COc1ccc(CN2CCC(CO)(CCOc3ccccc3)CC2)cc1C,2.2,1,11.4,1,-3.2,-1.1,x,
NC(C(=O)O)C(c1ccccc1)C(F)F (stereo not given),-0.2,x,x,x,-12.7,x,x,
Cn1c(CC(=O)Nc2ccc(Cl)c(Cl)c2)nnc1SCC(=O)NCc1ccccc1,0.7,1.1,-4.5,1.1,-3.5,-1.1,x,
CCCCOc1ccccc1NC(=O)c1scc2c1OCCO2,16.0*,0.9,-2.4,0.8,5.7,-0.4,20.2*,
Cc1ccc(NC(=O)CN2C(=O)N/C(=C/c3cc(C)n(-c4ccc(C(=O)O)cc4)c3C)C2=O)cc1,6.8,1.6,-1.3,1.3,-11.3,-1.1,x,
Cn1c(SCc2cccc(F)c2)nnc1-c1ccccn1,-3.6,1,-1.9,1,55.5*,1.8,x,G6PDH counter-2=-7.9;TbHK1 rescreen=-2.4
Oc1ccc(N=Cc2ccc(O)c(O)c2)cc1,21.2*,0.6,57.5*,0.5,-17.8,0.3,12.6,
Cc1ccc2c(c1)N(CC(=O)NC1CCCc3ccccc31)C(=O)CO2 (stereo not given),0.4,1,-3.4,1,66.2*,0.9,x,G6PDH counter-2=0.6;TbHK1 rescreen=-1.4
